From ChEMBL document CHEMBL4715824, “Chemical Proteomic Characterization of a Covalent KRASG12C Inhibitor” (ACS Med Chem Lett, 2018) come the findings set out here.

For test [1], the system named is GTPase KRas (Homo sapiens), P01116 [G12C]. Kind of test: Covalent binding affinity to KRAS G12C mutant at Cys12 residue in human NCI-H358 cells assessed as log2 H/L ratio at 10 uM pretreated for 3 hrs followed by N-(((6S,7R)-7-(4-chloro-3-fluorophenyl)-1,4-oxazepan-6-yl)methyl)-2-hydroxyacetamide treatment for 3 hrs by competitive TMT click chemistry pull-down experiment based LC-MS/MS analysis. The test is classed as cell-based. As to conditions: time 6.0 hrs. An outline of the steps: (§1)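 H358 cells were pretreated with DMSO (n = 3) or 10 μM compound for 3 h, then 2 μM alkyne probe was added for another 3 h. Cells were lysed, clicked onto azide-agarose resin, digested, TMT-labelled and pooled. The pool was fractionated by high-pH HPLC and each fraction run twice by 60 min low-pH nano LC-MS/MS. Readout was log2 compound/DMSO normalized reporter intensity, with a least-squares means test and FDR adjustment.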

In a further test the target is T1, Reticulon-4 (Homo sapiens, UniProt Q9NQC3).
T1 sequence (Q9NQC3 whole entry): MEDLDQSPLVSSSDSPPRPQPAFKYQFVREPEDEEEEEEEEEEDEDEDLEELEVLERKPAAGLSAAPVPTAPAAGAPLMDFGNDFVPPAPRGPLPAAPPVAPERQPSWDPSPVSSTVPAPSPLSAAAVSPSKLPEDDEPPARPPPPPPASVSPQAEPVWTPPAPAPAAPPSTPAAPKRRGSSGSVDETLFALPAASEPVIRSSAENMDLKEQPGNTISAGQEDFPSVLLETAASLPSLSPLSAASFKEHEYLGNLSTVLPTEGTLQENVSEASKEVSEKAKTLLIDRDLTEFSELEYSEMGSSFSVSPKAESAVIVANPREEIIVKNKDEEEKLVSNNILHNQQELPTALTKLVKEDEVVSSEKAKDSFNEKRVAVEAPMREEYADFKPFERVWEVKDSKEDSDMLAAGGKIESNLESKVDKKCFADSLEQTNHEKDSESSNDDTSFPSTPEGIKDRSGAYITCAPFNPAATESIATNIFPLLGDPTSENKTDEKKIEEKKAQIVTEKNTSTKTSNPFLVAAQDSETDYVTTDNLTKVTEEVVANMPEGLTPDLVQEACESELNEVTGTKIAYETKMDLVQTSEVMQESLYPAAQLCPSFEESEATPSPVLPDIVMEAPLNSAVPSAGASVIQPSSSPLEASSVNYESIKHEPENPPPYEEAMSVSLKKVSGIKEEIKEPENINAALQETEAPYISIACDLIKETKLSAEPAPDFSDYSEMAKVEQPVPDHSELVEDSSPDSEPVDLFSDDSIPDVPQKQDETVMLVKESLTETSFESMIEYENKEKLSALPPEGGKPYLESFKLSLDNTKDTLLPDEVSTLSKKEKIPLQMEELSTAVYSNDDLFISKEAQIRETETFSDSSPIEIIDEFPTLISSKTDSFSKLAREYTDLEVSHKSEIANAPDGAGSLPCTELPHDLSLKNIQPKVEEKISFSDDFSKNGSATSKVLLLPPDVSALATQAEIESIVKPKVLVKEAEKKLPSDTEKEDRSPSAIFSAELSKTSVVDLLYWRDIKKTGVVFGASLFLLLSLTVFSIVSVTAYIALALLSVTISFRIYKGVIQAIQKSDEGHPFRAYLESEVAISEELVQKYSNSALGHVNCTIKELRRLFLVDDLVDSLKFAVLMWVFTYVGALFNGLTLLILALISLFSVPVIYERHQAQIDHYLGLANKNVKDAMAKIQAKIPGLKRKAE
Description: Covalent binding affinity to RTN4 at Cys1101 residue in human NCI-H358 cells assessed as reduction of log2 H/L ratio for tryptic peptide […] incubated for 4 hrs followed by cell lysis and subsequently labelled with light thiol probe N-((S)-18-iodo-11-isopropyl-10,13,17-trioxo-3,6-dioxa-9,12,16-triazaoctadecyl)-6-((4R,5S)-5-methyl-2-oxoimidazolidin-4-yl)hexanamide and heavy thiol probe 4 for 1 hr under dark conditions followed by tryptic digestion for overnight and measured by discovery ABPP based nano LC-MS/MS analysis. Summed up:
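H358 cells were treated 4 h with DMSO, 0.08, 0.4, 2 or 10 μM, each paired with DMSO control cells, in biological duplicate. After lysis and denaturation, treated lysate took heavy thiol probe and control lysate took light probe. Lysates were combined equally, and probe-labelled tryptic peptides were streptavidin-enriched. Peptides were run twice by 180 min data-dependent nano LC-MS/MS. Hits needed log2 H/L below −0.776 (3σ) plus a dose-dependent decrease.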

A further test has as its system NCI-H2030. Kind of test: Antiproliferative activity against human NCI-H2030 cells harboring KRAS G12C mutant assessed as reduction in cell viability. The test is classed as functional, cell-based.
Test [2] has as its target T2, Peroxiredoxin-like 2A (Homo sapiens) (UniProt Q9BRX8).
T2 sequence (whole entry): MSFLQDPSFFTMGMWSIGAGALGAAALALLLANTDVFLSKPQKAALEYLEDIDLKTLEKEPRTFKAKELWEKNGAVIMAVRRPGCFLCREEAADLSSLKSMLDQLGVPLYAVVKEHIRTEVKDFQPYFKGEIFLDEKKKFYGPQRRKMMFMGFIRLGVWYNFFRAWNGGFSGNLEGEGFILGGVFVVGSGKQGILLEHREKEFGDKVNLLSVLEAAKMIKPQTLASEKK
Kind of test: Covalent binding affinity to FAM213A in human NCI-H358 cells assessed as log2 H/L ratio at 10 uM pretreated for 3 hrs followed by N-(((6S,7R)-7-(4-chloro-3-fluorophenyl)-1,4-oxazepan-6-yl)methyl)-2-hydroxyacetamide treatment for 3 hrs by competitive TMT click chemistry pull-down experiment based LC-MS/MS analysis. It counts as cell-based. To be noted: time 6.0 hrs. Summed up:
as §1

Test [3] deals with T3, Synaptic vesicle membrane protein VAT-1 homolog (Homo sapiens) (UniProt Q99536).
T3 sequence (whole entry): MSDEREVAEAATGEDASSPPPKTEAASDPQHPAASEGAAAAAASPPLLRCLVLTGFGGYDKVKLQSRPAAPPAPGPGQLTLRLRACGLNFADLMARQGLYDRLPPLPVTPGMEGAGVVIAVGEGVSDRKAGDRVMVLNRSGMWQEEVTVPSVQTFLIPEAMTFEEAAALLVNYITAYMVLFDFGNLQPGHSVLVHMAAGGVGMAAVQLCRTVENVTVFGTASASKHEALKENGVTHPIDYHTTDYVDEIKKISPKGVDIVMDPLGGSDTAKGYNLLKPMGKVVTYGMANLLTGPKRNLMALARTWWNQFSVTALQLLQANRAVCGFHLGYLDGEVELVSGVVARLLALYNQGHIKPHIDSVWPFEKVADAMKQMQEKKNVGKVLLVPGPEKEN
Kind of test: Covalent binding affinity to VAT1 at Cys86 residue in human NCI-H358 cells assessed as log2 H/L ratio at 10 uM pretreated for 3 hrs followed by N-(((6S,7R)-7-(4-chloro-3-fluorophenyl)-1,4-oxazepan-6-yl)methyl)-2-hydroxyacetamide treatment for 3 hrs by competitive TMT click chemistry pull-down experiment based LC-MS/MS analysis. To be noted: time 6.0 hrs. It counts as cell-based. Summed up:
as §1

SMILES strings stand for the structures. pIC50: −log10 of the molar value.

For orientation: pIC50 means the IC50 on a negative log10 scale, so that one unit is a factor of ten. As for `C=CC(=O)N1CCN(c2ncnc3c(F)c(-c4c(O)cccc4F)c(Cl)cc23)CC1`, the Ratio was -1.8 in test [1], -1.7 in test [2] and -0.6 in test [3]. Moreover, the pIC50 on Reticulon-4 is 4.84; in the test with NCI-H2030 it was 6.80.
